ChEMBL document CHEMBL5678798 (Clin Cancer Res, 2009)
Activity calls are given as the source filed them. The calls are words filed in the database; no cut-off is given here.

Legend:
[1] = molecular target: Mitogen-activated protein kinase 8 (Homo sapiens, UniProt P45983); experiment: Inhibition of JNK1 (unknown origin)
[2] = molecular target: Tyrosine-protein kinase Blk (Mus musculus) (UniProt P16277); experiment: Inhibition of N-terminal His6-tagged recombinant full-length mouse Blk expressed in baculovirus infected Sf21 cells at 0.3 uM by filter binding assay relative to control
In short: (§1)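 Outsourced single-concentration screen in a commercial panel of 233 protein kinases, run as radiometric filter-binding activity assays. Test agent was tested at 0.3 or 3 µmol/L, as given in each line, from a 10 mmol/L DMSO stock. Activity is expressed as percent inhibition relative to control.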

[3] = molecular target: Tyrosine-protein kinase Lyn (Homo sapiens) (UniProt P07948); experiment: Inhibition of N-terminal His6-tagged recombinant full-length human Lyn expressed in Sf21 cells at 3 uM by filter binding assay relative to control; in short: as §1
[4] = molecular target: Discoidin domain-containing receptor 2 (Homo sapiens) (UniProt Q16832); experiment: Inhibition of N-terminal His6-tagged recombinant human DDR2 (467 to end residues) expressed in baculovirus infected Sf21 cells at 0.3 uM by filter binding assay relative to control
[5] = molecular target: MAP kinase-activated protein kinase 5 (Homo sapiens) (UniProt Q8IW41); experiment: Inhibition of N-terminal His6-tagged recombinant human full-length PRAK expressed in baculovirus infected Sf21 cells at 3 uM by filter binding assay relative to control
[6] = molecular target: Receptor tyrosine-protein kinase erbB-4 (Homo sapiens, UniProt Q15303); experiment: Inhibition of ErbB4 (unknown origin)
[7] = Inhibition of recombinant mouse N-terminal 6His-tagged full length P110alpha/full length mouse […] expressed in baculovirus infected Sf21 cells at 0.3 uM by filter binding assay relative to control; conditions: condition cancer
COLO 205 = experiment: Antitumor activity against human COLO 205 cells xenografted in nu/nu CD-1 mouse assessed as reduction in tumor growth at 30 mg/kg, po for 21 days relative to control; assay type: functional; conditions: COLO 205, 504 h, time 21 day, read-out: TGI
In short: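 Exponentially growing cells implanted s.c. in the right flank of 8–10-wk-old female athymic nu/nu CD-1 mice. At 150–200 mm3, block-randomized by tumor size into groups of eight. Oral dosing once or twice daily for 21 d; vehicle 20% sulfobutylether-β-cyclodextrin, pH 3.5. Calipers twice weekly; volume = length×width²/2. Growth inhibition = 100×[1 − treated growth/vehicle growth].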

[8] = molecular target: Insulin receptor (Mus musculus) (UniProt P15208); conditions: CD-1, dose 30.0 mg/kg, route po, time 4.0 hrs
NCI-H929 = experiment: Induction of cell cycle arrest in human NCI-H929 cells assessed as cells accumulation at G1 phase at 1 umol/L incubated for 48 hrs by propidium iodide staining based flow cytometric analysis (reference value: 42%); assay type: functional; conditions: dose 1 µmol/L, at 1 µM
In short: (§2)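 COLO 205, MCF-7 or NCI-H929 cells seeded in 96-well plates overnight at 37°C, then exposed to DMSO or increasing compound concentrations for 24 or 48 h. Fixed and stained with propidium iodide (Vindelov method), then analysed by flow cytometry for sub-G1, G1, S and G2-M fractions. Experiment repeated twice.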

[9] = molecular target: Protein-tyrosine kinase 6 (Homo sapiens) (UniProt Q13882); experiment: Inhibition of N-terminal His6-tagged recombinant full-length human BRK expressed in baculovirus infected Sf21 cells at 0.3 uM by filter binding assay relative to control; in short: as §1
MCF7 [10] = experiment: Antiproliferative activity against human MCF7 cells assessed as reduction in cell viability after 72 hrs by CellTiter-Glo assay; assay type: functional, cell-based; conditions: MCF7, 72 h
In short: (§3)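 Cells seeded in 96-well plates, left overnight at 37°C, then exposed to a range of test concentrations for 72 h. Viability read by CellTiter-Glo luminescence; IC50 from four-parameter curve fit. Lines kept at 37°C, 5% CO2, in recommended growth medium.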

[11] = molecular target: Proto-oncogene tyrosine-protein kinase receptor Ret (Homo sapiens) (UniProt P07949); experiment: Inhibition of N-Terminal GST-tagged recombinant human Ret (658 to end residues) expressed in baculovirus infected Sf21 cells at 0.3 uM by filter binding assay relative to control
In short: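 KinaseProfiler panel of 233 kinases: radiometric filter-binding activity assays with compound at 0.3 or 3 µmol/L. Read-out is percent inhibition.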

[12] = molecular target: Mitogen-activated protein kinase 9 (Homo sapiens, UniProt P45984); experiment: Inhibition of JNK2 (unknown origin)
[13] = molecular target: Rho-associated protein kinase 1 (Homo sapiens, UniProt Q13464); experiment: Inhibition of ROCK1 (unknown origin)
[14] = molecular target: Homeodomain-interacting protein kinase 3 (Homo sapiens) (UniProt Q9H422); experiment: Inhibition of N-terminal 6His-tagged recombinant human HIPK3 (161 to 562 residues) expressed in baculovirus infected Sf21 cells at 0.3 uM by filter binding assay relative to control; in short: as §1
Aurora kinase A = Aurora kinase A (Homo sapiens, UniProt O14965); experiment: Inhibition of N-terminal 6His-tagged recombinant full-length human Aurora-A expressed in Sf21 cells by filter binding assay
[15] = molecular target: Mitogen-activated protein kinase kinase kinase 9 (Homo sapiens) (UniProt P80192); experiment: Inhibition of N-terminal 6His-tagged recombinant human MLK1 (134 to 414 residues) expressed in baculovirus infected Sf21 cells at 0.3 uM by filter binding assay relative to control; in short: as §1
[16] = molecular target: Insulin receptor (Mus musculus) (UniProt P15208); conditions: CD-1, dose 10-60 mg/kg, route po, time 242.0 min
[17] = molecular target: Fibroblast growth factor receptor 4 (Homo sapiens) (UniProt P22455); experiment: Inhibition of N-terminal His6-tagged recombinant human FGFR4 (442 to 755 residues) expressed in baculovirus infected Sf21 cells at 3 uM by filter binding assay relative to control
[18] = Cytotoxicity against HMEC cells assessed as reduction in cell viability after 72 hrs by CellTiter-Glo assay; assay type: toxicity, cell-based; conditions: human; in short: as §3
[19] = molecular target: Serine/threonine-protein kinase D2 (PRKD2) (Homo sapiens) (UniProt Q9BZL6); experiment: Inhibition of N-terminal His6 tagged, recombinant full-length human PKD2 expressed in Sf21 cells at 0.3 uM by filter binding assay relative to control
MCF7 [20] = experiment: Induction of cell cycle arrest in human MCF7 cells assessed as cells accumulation at S phase at 1 umol/L incubated for 48 hrs by propidium iodide staining based flow cytometric analysis (reference value: 10%); assay type: functional; conditions: dose 1 µmol/L, at 1 µM; in short: as §2
[21] = molecular target: Mitogen-activated protein kinase kinase kinase 9 (Homo sapiens) (UniProt P80192); experiment: Inhibition of N-terminal 6His-tagged recombinant human MLK1 (134 to 414 residues) expressed in baculovirus infected Sf21 cells at 3 uM by filter binding assay relative to control; in short: as §1
[22] = molecular target: Ribosomal protein S6 kinase alpha-4 (Homo sapiens, UniProt O75676); experiment: Inhibition of N-terminal His6-tagged recombinant human MSK2 (2 to end residues) expressed in baculovirus infected Sf21 cells by filter binding assay
Chain of Ribosomal protein S6 kinase alpha-4 (O75676 whole entry): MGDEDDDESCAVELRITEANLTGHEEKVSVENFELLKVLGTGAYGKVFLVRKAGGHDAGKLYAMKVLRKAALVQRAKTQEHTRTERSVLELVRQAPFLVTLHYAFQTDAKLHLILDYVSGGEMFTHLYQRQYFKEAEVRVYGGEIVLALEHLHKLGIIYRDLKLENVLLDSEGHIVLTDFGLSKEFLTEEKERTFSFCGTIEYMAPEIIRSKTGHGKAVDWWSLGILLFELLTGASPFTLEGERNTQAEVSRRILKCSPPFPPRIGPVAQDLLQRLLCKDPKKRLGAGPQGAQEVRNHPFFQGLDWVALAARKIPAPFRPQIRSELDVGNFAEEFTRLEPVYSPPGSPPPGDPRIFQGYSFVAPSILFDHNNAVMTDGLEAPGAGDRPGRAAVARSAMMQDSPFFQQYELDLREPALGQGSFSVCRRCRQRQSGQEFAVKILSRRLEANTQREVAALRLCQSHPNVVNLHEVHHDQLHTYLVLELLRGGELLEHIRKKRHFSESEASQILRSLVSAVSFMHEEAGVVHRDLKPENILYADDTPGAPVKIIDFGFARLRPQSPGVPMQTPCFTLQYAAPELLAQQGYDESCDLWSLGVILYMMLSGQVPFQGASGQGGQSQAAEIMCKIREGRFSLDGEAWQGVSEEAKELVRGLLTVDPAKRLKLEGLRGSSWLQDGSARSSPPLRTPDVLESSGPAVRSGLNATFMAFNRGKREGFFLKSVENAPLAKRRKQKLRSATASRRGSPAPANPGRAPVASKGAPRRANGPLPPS

Chain of Mitogen-activated protein kinase kinase kinase 9 (Homo sapiens) (P80192 whole entry, looked up, the tested form may be a part): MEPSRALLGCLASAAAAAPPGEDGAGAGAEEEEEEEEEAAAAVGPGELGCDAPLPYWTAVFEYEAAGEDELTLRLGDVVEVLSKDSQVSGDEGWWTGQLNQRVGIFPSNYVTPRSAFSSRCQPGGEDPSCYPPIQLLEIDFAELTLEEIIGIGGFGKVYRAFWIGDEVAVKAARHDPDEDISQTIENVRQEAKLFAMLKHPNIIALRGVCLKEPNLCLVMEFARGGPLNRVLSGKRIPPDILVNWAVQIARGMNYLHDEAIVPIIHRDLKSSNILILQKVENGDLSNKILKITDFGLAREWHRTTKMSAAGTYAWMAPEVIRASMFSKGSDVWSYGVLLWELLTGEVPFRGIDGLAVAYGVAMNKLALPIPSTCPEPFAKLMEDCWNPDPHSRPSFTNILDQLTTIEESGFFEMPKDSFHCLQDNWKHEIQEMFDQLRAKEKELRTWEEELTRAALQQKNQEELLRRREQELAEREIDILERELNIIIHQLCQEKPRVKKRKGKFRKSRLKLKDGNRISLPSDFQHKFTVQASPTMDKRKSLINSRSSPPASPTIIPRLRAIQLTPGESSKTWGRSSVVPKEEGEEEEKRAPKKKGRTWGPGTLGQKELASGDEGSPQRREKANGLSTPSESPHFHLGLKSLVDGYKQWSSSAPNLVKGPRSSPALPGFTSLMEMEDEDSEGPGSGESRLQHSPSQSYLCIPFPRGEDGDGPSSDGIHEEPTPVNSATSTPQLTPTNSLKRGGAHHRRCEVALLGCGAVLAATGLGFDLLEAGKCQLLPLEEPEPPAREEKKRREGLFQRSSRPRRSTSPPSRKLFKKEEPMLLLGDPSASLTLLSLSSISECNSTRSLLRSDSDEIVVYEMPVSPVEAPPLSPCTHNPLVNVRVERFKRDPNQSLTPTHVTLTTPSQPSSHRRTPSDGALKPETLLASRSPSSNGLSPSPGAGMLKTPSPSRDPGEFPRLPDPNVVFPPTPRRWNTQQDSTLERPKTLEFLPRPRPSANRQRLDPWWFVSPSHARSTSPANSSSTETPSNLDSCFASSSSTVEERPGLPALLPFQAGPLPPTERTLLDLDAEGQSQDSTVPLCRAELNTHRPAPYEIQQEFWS
Chain of Insulin receptor (Mus musculus) (P15208 28-748 limits assumed): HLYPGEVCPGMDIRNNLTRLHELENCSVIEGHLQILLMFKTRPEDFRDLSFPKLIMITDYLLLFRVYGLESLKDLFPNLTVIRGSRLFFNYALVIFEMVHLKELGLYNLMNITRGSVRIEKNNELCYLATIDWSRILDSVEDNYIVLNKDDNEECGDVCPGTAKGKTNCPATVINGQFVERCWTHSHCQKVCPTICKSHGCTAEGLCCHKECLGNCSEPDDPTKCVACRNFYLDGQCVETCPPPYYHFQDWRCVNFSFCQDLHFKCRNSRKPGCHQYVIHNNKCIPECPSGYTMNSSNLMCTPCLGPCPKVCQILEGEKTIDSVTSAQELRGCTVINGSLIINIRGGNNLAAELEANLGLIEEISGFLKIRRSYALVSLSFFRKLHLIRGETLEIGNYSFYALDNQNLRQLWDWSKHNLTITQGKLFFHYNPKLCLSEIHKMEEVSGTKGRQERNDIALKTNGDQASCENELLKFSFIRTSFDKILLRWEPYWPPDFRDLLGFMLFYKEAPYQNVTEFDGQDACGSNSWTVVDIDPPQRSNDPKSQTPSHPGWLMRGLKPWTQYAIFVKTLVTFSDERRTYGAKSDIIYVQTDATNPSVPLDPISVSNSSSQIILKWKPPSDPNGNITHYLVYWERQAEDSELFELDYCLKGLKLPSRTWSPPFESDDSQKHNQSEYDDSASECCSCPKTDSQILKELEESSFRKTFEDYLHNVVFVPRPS
Chain of Insulin receptor (Mus musculus) (P15208 753-1372 limits assumed): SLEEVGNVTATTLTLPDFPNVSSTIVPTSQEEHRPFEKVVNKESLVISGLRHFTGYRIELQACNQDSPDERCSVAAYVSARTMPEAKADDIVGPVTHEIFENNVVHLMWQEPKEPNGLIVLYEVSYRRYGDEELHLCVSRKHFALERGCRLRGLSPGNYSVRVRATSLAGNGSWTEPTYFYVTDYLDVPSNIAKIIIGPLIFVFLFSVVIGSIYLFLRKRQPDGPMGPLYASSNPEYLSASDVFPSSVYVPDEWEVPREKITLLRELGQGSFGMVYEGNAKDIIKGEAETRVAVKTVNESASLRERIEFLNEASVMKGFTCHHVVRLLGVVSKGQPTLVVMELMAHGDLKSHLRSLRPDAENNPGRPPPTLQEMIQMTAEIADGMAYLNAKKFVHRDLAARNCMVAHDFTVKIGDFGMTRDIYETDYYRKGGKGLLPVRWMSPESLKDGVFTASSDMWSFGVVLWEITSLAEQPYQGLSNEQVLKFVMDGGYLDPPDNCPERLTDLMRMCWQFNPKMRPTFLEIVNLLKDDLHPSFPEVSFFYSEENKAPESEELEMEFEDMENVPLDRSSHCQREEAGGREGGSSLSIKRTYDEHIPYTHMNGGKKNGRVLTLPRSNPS
Chain of Protein-tyrosine kinase 6 (Homo sapiens) (Q13882 whole entry, looked up): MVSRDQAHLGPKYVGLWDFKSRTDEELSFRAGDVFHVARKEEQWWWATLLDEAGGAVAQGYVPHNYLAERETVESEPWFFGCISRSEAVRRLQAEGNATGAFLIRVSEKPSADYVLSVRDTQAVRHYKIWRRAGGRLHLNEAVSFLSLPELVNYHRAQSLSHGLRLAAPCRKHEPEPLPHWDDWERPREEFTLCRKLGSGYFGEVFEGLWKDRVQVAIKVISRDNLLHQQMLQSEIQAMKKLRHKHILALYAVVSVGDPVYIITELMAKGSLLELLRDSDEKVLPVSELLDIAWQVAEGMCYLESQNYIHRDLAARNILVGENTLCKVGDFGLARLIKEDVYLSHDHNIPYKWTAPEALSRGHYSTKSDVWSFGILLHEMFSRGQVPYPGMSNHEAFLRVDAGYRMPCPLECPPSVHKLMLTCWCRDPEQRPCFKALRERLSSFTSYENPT
Chain of Homeodomain-interacting protein kinase 3 (Homo sapiens) (Q9H422 whole entry, looked up, the tested form may be a part): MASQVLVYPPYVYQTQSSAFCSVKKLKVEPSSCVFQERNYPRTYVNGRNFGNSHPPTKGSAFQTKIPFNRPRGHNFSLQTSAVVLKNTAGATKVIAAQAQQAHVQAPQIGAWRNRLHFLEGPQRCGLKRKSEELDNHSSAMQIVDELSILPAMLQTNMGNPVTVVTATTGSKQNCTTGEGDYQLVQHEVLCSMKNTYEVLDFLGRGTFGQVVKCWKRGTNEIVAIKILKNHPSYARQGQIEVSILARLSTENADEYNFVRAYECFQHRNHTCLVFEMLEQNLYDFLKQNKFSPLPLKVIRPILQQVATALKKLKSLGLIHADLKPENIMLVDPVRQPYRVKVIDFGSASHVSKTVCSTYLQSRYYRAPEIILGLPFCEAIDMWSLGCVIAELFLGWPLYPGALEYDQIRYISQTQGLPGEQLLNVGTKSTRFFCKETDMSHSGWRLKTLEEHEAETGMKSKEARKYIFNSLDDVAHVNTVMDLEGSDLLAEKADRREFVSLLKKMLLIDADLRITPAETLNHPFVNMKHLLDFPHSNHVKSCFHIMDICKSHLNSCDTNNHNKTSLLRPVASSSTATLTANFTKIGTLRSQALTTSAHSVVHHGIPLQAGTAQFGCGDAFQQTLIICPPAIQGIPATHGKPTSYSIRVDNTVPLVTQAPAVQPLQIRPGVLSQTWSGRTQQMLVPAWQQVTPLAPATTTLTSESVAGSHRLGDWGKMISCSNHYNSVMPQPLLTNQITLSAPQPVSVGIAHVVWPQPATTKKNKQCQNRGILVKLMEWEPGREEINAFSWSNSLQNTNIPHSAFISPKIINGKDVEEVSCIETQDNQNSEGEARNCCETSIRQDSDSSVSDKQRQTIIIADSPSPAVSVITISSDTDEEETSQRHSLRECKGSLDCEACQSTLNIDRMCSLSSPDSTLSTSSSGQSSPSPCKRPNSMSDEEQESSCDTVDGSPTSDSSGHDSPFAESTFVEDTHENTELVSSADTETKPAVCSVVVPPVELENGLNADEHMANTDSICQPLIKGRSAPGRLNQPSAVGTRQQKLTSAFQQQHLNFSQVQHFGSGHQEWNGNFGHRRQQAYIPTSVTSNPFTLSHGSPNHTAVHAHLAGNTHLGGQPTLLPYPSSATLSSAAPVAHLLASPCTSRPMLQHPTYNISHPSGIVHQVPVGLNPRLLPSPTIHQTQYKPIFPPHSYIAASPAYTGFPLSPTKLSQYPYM

With CCc1cc(Nc2nccc(-c3c(-c4ccc(OC)c(C(=O)Nc5c(F)cccc5F)c4)nc4ccccn34)n2)c(OC)cc1N1CCC(N2CCN(S(C)(=O)=O)CC2)CC1 the IC50 [1] was over 10 µM, the inhibition [2] was 25% and the inhibition [3] was 37%. The inhibition [4] was 0%, the inhibition [5] was 35% and the IC50 [6] was over 25 µM. For the same molecule, the inhibition at 0.3 µM [7] was 0%, the inhibition in vivo at 30 mg/kg (COLO 205) was 75% and the inhibition [8] was “inactive”. It also gave an Activity (NCI-H929) of 79%, an inhibition [9] of 25% and an IC50 (MCF7 [10]) of 0.137 µM. For the same molecule, the inhibition [11] was 30%, the IC50 [12] was over 10 µM and the IC50 [13] was over 10 µM. For the same molecule, the inhibition [14] was 1%, the IC50 (Aurora kinase A) was 0.159 µM and the inhibition [15] was 1%. The inhibition [16] was “inactive”, the inhibition [17] was 29% and the IC50 at 72 h [18] was over 20 µM. The inhibition [19] was 4%, the Activity (MCF7 [20]) was 5% and the inhibition [21] was -8%. The IC50 [22] was 3.64 µM.
